High-throughput results as filed in PubChem BioAssay.
EP2 mod: modulates human prostaglandin E2 receptor EP2 signaling; 260,000 tested, 0.83% active; EP2-expressing cells, cAMP HTRF FRET, PGE2 co-stimulation; induction, % at 25 µM;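 active = compounds whose cAMP rise, as percent of the full-agonist control response, exceeds 60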;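 also: rat C6 glioma line stably carrying human EP2 under a CMV promoter; the protocol text gives 20 µM as final concentration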
Granule exo inh: lytic granule exocytosis inhibition. TALL-104 LAMP-1 surface exposure, flow cytometry; cells stimulated with thapsigargin and PMA. inhibition, % at 10 µM. 360,000 tested, 0.66% active. AID 651702;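 active = inhibition above about 55%, limit read from the data; inconclusive = no clear call, values can overlap the other calls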
T cell HTS: modulates CD8 T cell binding to vesicles | 2C CD8+ T cell-vesicle binding, flow cytometry; hits give low values | response (vesicle binding), % at 7 µM | 330,000 tested, 0.068% active;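 active = response, share of CD8 T cells binding vesicles, and their 90th percentile fluorescence all below set limits, cut at about 80% in these data, passing the limit was not always enough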;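 also: values below 100% mean blocked vesicle binding to the CD8+ T cells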
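Test system: purified 2C TCR transgenic mouse naive CD8+ T cells. Probe or stimulus: QL9-peptide-loaded Drosophila micro-vesicles bearing Ld, ICAM-1 and B7-1. Incubation: binding step 1.5 h, 37 °C, antibody labelling 20 min, ice. Measured by: flow cytometry of vesicle-bound cells.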
MC4R ag barr: agonists of human melanocortin 4 receptor (MC4R) beta-arrestin; P32245; U2OS MC4R beta-arrestin complementation, luminescence; percent of melanotan II response, DMSO zero; activation, % at 8.9 µM; 360,000 tested, 0.98% active; AID 540308;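 active = activation above a per-plate cutoff, the mean activation of sample wells on that plate plus 3 SD, cut at about 8% in these data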
Target sequence (P32245 whole entry, looked up): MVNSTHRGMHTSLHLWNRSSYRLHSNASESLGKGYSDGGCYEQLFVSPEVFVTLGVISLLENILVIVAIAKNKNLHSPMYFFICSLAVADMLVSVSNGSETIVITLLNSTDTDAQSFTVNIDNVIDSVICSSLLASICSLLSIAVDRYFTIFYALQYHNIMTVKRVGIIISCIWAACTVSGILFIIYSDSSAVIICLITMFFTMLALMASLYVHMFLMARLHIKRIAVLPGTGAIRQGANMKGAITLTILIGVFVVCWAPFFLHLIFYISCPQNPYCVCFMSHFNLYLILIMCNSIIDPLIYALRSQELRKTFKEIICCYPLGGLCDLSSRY
MC4R antag cAMP: antagonists of human melanocortin 4 receptor (MC4R). P32245. MC4R-expressing cells, MTII-stimulated cAMP, LANCE TR-FRET. inhibition, % at 6.5 µM. 360,000 tested, 0.48% active;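 active = inhibition above its plate's cutoff, the mean of tested wells on that plate plus 3 SD, cut at about 29% in these data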
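Material – human MC4R-expressing U2OS cells · Repeats – no replicates · Detection – TR-FRET with Eu-cAMP and labeled anti-cAMP, 671 nm · Times – compound 30 min, challenge 1 h, detection 1 h · Compound – single nominal compound dose of 6.5 µM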
PGE2 EP2 inh: inhibitors of human EP2 prostaglandin E2 receptor; C6 glioma cells expressing human EP2, cAMP TR-FRET; cells stimulated with saturating PGE2; 260,000 tested, 0.52% active; inhibition, % at 25 µM;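 active = percent inhibition above 40 after rounding to a whole number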;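 also: rat C6 glioma host cells with rolipram phosphodiesterase inhibitor present; the protocol text gives 20 µM as final concentration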
EP2 cAMP induct: EP2 receptor cAMP induction, counter-screens negative. calls only at 20 µM (by protocol). C6 glioma EP2 cells, cAMP HTRF induction; plus low (about EC15) PGE2 agonist. 1,300 tested, 47% active. shares compounds with EP2 mod;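 active = cAMP induction above 50% in the main assay while under 30% in all four parallel counter assays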;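 also: rat C6 glioma cells stably expressing human EP2 receptor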
Hits are given with their value; n = inactive; u = inconclusive; x = no result shown; + = active, no number; ! = not active in a repeat. Sampled rows, rich in hits. Any-hit rate of the full collection: about 2.6%.

SMILES	EP2 mod	Granule exo inh	T cell HTS	MC4R ag barr	MC4R antag cAMP	PGE2 EP2 inh	EP2 cAMP induct
c1ccc(OCc2nnc3sc(-c4cccs4)nn23)cc1	n	n	n	n	n	n	x
CCOC(=O)CC[C@H](NC(=O)Cn1cc(C)c(=O)[nH]c1=O)C(=O)OCC	x	n	x	n	n	x	x
CC(C)C1COC(c2cccn2Cc2ccccc2Cl)=N1 (configuration not stated)	68	n	n	n	n	n	n
COc1ccccc1NC(=O)c1c(C)oc2c1CCCC2	79	n	n	n	n	n	n
COc1ccc(N2CCN(CC(=O)Nc3ccccc3C(=O)NC(C)c3ccccc3)CC2)cc1 (configuration not stated)	x	n	x	n	n	x	x
CCN(Cc1ccccc1)C(c1cc2cc(C)cc(C)c2[nH]c1=O)c1nnnn1CCOC (configuration not stated)	73!	n	n	n	n	n	n
COc1ccc2cc3c(N)nn(C(=O)C4CCC(C(C)(C)C)CC4)c3nc2c1 (configuration not stated)	69	n	n	n	n	n	n
O=C(c1ccccc1O)N1N=C(c2ccccc2)CC1(O)C(F)(F)F (configuration not stated)	78	n	n	n	n	n	n
O=C(NC1CC1)[C@@H]1C=CCN1S(=O)(=O)c1ccccc1Cl	n	x	x	x	x	x	x
CCOc1ccccc1NC(=O)CSc1nnc(-c2ccco2)o1	n	n	n	n	n	n	x
O=C(O)c1ccc(-c2ccccc2Cl)o1	69	n	n	n	n	n	n
C=C(C)CNC(=S)NNC(=O)CCn1c2cc(Cl)ccc2c2ccc(Cl)cc21	n	n	n	n	n	n	x
Cc1onc(-c2c(F)cccc2Cl)c1C(=O)OCn1nnc2ccccc2c1=O	77	n	n	n	n	n	n
COc1cc2c(cc1OC)-c1cc(Nc3ccc4c(c3)OCCO4)nc(=O)n1CC2	n	n	n	n	n	n	n
Cc1cccc(CN2CCc3c([nH]c4ccccc34)C2)c1	x	n	n	n	n	x	x
COCCCN(C(=O)c1ccco1)c1nc(-c2cc(OC)ccc2OC)cs1	75	u	n	n	n	n	+
CC(c1ccccc1)n1cc(C(=O)NCc2ccncc2)nn1 (configuration not stated)	n	n	n	n	n	n	x
CC(=O)c1ccc(N2C(=O)CC(N3CCN(S(=O)(=O)c4ccc(C)c(C)c4)CC3)C2=O)cc1 (configuration not stated)	x	n	n	n	n	x	x
COc1cc2c(cc1OC)-c1cc(N3CCCc4ccccc43)nc(=O)n1CC2	61	n	n	n	n	n	n
O=C(c1ccoc1)N1CCN(c2cc(-c3ccccc3)nc3cc(-c4ccccc4)nn23)CC1	x	n	x	n	n	x	x
Cc1cc(Oc2ccccc2)nc(NCc2ccccc2)n1	66	n	n	n	n	n	+
CC(=O)N(c1cccc(Br)c1)C1C=CS(=O)(=O)C1 (configuration not stated)	69	n	n	n	n	n	n
CC(=O)N(Cc1cccs1)Cc1cc2ccc(C)c(C)c2nc1Cl	77	n	n	n	n	n	n
CCC(Sc1nc(-c2ccccc2)c(C#N)c(=O)[nH]1)C(=O)Nc1cc(C)on1 (configuration not stated)	76	n	n	n	n	50	n
O=C(O)/C(=C\c1ccc(-c2ccccc2[N+](=O)[O-])o1)c1ccccc1	x	n	n	n	n	x	x
SMILES	EP2 mod	Granule exo inh	T cell HTS	MC4R ag barr	MC4R antag cAMP	PGE2 EP2 inh	EP2 cAMP induct
COc1ccc(C)cc1S(=O)(=O)N1CCN(S(=O)(=O)c2cc(C)ccc2OC)CC1	n	n	n	n	n	n	x
N#CC1(Cc2ccccc2Cl)c2ccccc2C=CN1C(=O)c1ccccc1 (configuration not stated)	70	n	n	n	n	x	n
O=C1CC(c2ccccc2)n2nc(NC(=O)C3CCCO3)nc2N1 (configuration not stated)	n	n	n	n	n	n	x
CCCc1noc2c1C(c1ccoc1)C(C#N)=C(N)N2 (configuration not stated)	n	n	n	n	n	n	x
COc1cc(NC(=S)NC(=O)c2cc(C)cc(C)c2)ccc1NC(=O)c1cccs1	68	n	n	n	n	n	n
O=c1c(O)c(-c2ccccc2)oc2ccc3occc3c12	74	x	x	x	x	n	+
Cc1cccc(Oc2nc(-c3ccccc3)cc(C)c2S(C)(=O)=O)c1C	72	n	n	n	n	n	+
COc1ccc(-c2noc(-c3ccc4c(c3)OCO4)n2)cc1	n	n	n	n	n	n	x
O=C(Nc1ccccc1-c1nnn(CC(=O)N2CCc3ccccc3C2)n1)c1ccco1	n	x	x	x	x	n	x
CCOC(=O)c1c(N)nn(C(=O)C(C)(C)C)c1-c1ccccc1	78	n	n	n	n	n	+
Cc1ccc(NCc2ccc([N+](=O)[O-])s2)cc1	x	n	n	n	n	x	x
S=C1NCCN1CC1CCN(CC2CCCC2)CC1	x	n	x	n	n	x	x
C=CCOc1ccc(/C=C/C(=O)OCC(=O)NC2CCCCCCC2)cc1	x	n	n	n	n	x	x
CCN(CC)C(=O)Cn1cc(C(=O)C(=O)NCc2ccco2)c2ccccc21	67	n	n	n	n	n	n
Cc1cc(C(=O)CSc2nc3ccccc3c(=O)n2C)c(C)n1Cc1ccc2c(c1)OCO2	74	n	n	n	n	n	n
COc1ccc(NC(=S)N(CCc2nc3cc(C)c(C)cc3[nH]2)Cc2cccnc2)cc1	n	n	n	n	n	n	x
C[C@H](CCC(=O)O)[C@@H]1CC[C@@H]2[C@H]3CC[C@@H]4C[C@H](O)CC[C@@]4(C)[C@@H]3CC[C@]21C	n	x	x	x	x	n	n
Cc1ccc(NC2=C(C(=O)c3ccccc3)N(C)S(=O)(=O)c3ccccc32)cc1	66	n	n	n	n	n	n
OC(COc1ccccc1)Cn1c2ccccc2c2ccccc21 (configuration not stated)	71	n	n	n	n	n	+
Cc1ccc(S(=O)(=O)c2c(N)n(CCCN(C)C)c3nc4ccccc4nc23)cc1	n	n	n	n	n	n	x
O=C(O)c1[nH]c2ccc(Cl)cc2c1CCN1C(=O)c2ccccc2C1=O	n	n	n	n	n	n	x
COc1ccc(OCCC(=O)NCc2ccccc2)cc1	n	n	n	n	n	n	x
CCOc1cccc(CNc2ccc(O)cc2)c1OCc1ccccc1Cl	84	n	n	n	n	n	+
